Screening data from PubChem BioAssay.
RanGTP-Impb inh: inhibitors of RanGTP-importin-beta interaction, primary screen, biochemical, FRET, CFP-Ran, YFP-importin-beta, homogeneous; cell-free CFP-Ran/YFP-importin-beta FRET ratio; inhibition, % (test concentration not listed); 1.1% of 300,000 active; AID 2216;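 active = more than half of the replicate wells show a fall in the fluorescence ratio signal beyond about 16%, limit read from the data, passing the limit was not always enough; inconclusive = exactly half of the replicate wells pass the set limit; inactive = fewer than half of replicates pass the limit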;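 note: 0% = DMSO wells and 100% = Ran loaded with GDP instead of GTP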
TbHK1 inh: blocks Trypanosoma brucei hexokinase 1 activity. recombinant TbHK1, G6PDH-coupled NADH A340. inhibition, % at 10 µM. 0.11% of 220,000 active. AID 1430;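 active = inhibition of 50% or more in the single-dose primary screen; inactive = inhibition below 50%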
14-3-3 Bad inh: disrupts binding of bovine 14-3-3 zeta to phospho-Bad peptide. P63103. TR-FRET 14-3-3zeta/Dy647-pBad peptide displacement, 1 h. inhibition, % at 21.7 µM. 0.71% of 220,000 active;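 active = inhibition above about 70%, limit read from the data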;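 note: 0% = full 14-3-3 plus peptide FRET controls and 100% = background without 14-3-3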
Target sequence (P63103 whole entry, looked up): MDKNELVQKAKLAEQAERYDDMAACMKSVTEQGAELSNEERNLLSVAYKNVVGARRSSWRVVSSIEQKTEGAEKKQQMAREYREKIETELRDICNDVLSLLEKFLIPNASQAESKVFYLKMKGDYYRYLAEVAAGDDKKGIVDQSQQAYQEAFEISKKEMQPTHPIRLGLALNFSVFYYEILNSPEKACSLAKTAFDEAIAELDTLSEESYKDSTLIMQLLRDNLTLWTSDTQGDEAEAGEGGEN
Hck Nef HTS: inhibitors of human Hck kinase activated by Nef | 0.68% of 220,000 active | Recombinant Hck-YEEI plus Nef, Z-Lyte FRET kinase assay | inhibition, % at 20 µM | P08631;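 active = Hck-Nef kinase inhibition above about 50%, limit read from the data; inactive = inhibition below that limit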;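 note: 0% = DMSO with Hck plus Nef and 100% = Hck alone without Nef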
Runt-SMMHC FRET: Runt domain-CBFb-SMMHC interaction inhibition. Q01196+Q13951. Cerulean-Runt/Venus-CBFb-SMMHC FRET ratio 530/480, 1 h. inhibition, % at 20 µM. 0.74% of 220,000 active;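 active = mean inhibition across duplicate retests at 20 µM reaching about 50%, limit read from the data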;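 note: 0% = DMSO wells and 100% = wells with excess untagged CBFb-SMMHC; inhibitors lower the FRET ratio by blocking Runt binding to CBFb-SMMHC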
Runt-CBFb FRET: inhibitors of human RUNX1 Runt domain binding to CBFb. 0.46% of 220,000 active. AID 1496. Cerulean-Runt/Venus-CBFb FRET ratio 530/480, 1 h. inhibition, % at 20 µM;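 active = inhibition over about 50% at 20 µM in the single-dose screen, limit read from the data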;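 note: 0% = DMSO wells and 100% = excess unlabeled CBFb competitor control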
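Doses: 20 µM compound in 1% DMSO | Material: Cerulean-labeled Runt domain protein | Amount: Each fluorescent fusion protein 100 nM | Schedule: Two 1 h room-temperature incubations shielded from light | Measured by: FRET fluorescence | Evaluation: Loss of energy transfer signal | Controls: Unlabeled CBFb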
* hit, by the source's call; ? = inconclusive; / = no result shown; [ ] = dose if it differs, or a comment. In the library only some 2.2% were active in any assay of this set; here they are far more common.

SMILES	RanGTP-Impb inh	TbHK1 inh	14-3-3 Bad inh	Hck Nef HTS	Runt-SMMHC FRET	Runt-CBFb FRET
OCCNc1nc(-c2ccccc2)c2ccccc2n1	1	-16	/	8	10	10
Cc1cccn2c(=O)c3cc(C(=O)NCc4ccco4)c(=N)n(C4CCCC4)c3nc12	130*	/	/	/	/	/
C=CCn1c(-c2cccs2)nc2ccccc21	/	-9	3	2	2	1
COc1ccc(-c2coc3cc(O)cc(O)c3c2=O)cc1	?	-14	1	2	-2	-4
Cc1cc(N)n2nc(C)c(-c3ccccc3)c2n1	?	-7	-5	2	-11	95*
O=C1COc2ccc(-c3csc(NCC4CCCO4)n3)cc2N1 (stereo not given)	4	-4	34	25	4	6
CCOCCCNC(=O)c1c(N)n(-c2ccc3c(c2)OCO3)c2nc3ccccc3nc12	133*	-17	-1	27	40	12
CCNS(=O)(=O)c1ccc2c(c1)n(C)c(=O)n2C	1	34	-8	-14	0	-3
O=C1CCN(S(=O)(=O)c2ccc(Cl)cc2)CCN1	?	5	-4	10	-2	1
Cc1ccc(S(=O)(=O)n2cnc(C)c2)cc1	-4	/	/	/	/	/
Cc1nc2ccccc2c(=O)n1NC(=O)COc1ccccc1	-5	1	2	-5	-2	1
CCOc1cc(C2C(C#N)=C(N)OC(C)=C2C(C)=O)cc(Br)c1O (stereo not given)	19*	-4	7	-1	1	1
COCCNC(=O)/C(C#N)=C\c1ccc(CNS(=O)(=O)c2ccccc2)o1	3	-49	-2	19	/	/
CCCNS(=O)(=O)c1ccc2c(c1)n(C)c(=O)n2C	-4	2	84*	18	7	-2
COc1ccc(C2C=C(C)Nc3ncnn32)cc1 (stereo not given)	0	/	/	/	/	/
Cc1ccc(C)c(S(=O)(=O)N(C)C2CCS(=O)(=O)C2)c1 (stereo not given)	-4	/	/	/	/	/
O=C(Nc1cc([N+](=O)[O-])ccc1N1CCCC1)c1ccccc1	-4	1	-4	-3	-11	-3
CCOC(=O)C1(C(=O)OCC)C(c2ccccc2)CC(O)N1C(C)=O (stereo not given)	1	-2	92*	-9	1	/
Cc1cc(SCc2cc(=O)[nH]c3ccccc23)nc2ccccc12	1	8	-2	-3	4	-2
OCCNc1nc(N2CCN(Cc3ccccc3)CC2)nc2ccccc12	-4	-7	80*	1	3	-1
Cc1ccc(S(=O)(=O)c2c(N)n(NC(=O)C3CC3)c3nc4ccccc4nc23)cc1	9	-22	-2	73*	76*	29
O=c1cc(CSc2ccccn2)c2ccccc2[nH]1	/	-1	81*[fluorescence artefact?]	16	1	0
N=c1c(C(=O)NC2CCCC2)cc2c(=O)n3ccccc3nc2n1C1CCCCC1	181*	/	/	/	/	/
COc1ccc(S(=O)(=O)NCCc2cn3nc(C)c(C)nc3n2)cc1F	17*	/	/	/	/	/
CN(C)S(=O)(=O)c1c(Cl)cccc1Cl	/	4	81*	3	-1	1
SMILES	RanGTP-Impb inh	TbHK1 inh	14-3-3 Bad inh	Hck Nef HTS	Runt-SMMHC FRET	Runt-CBFb FRET
Cc1[nH]nc2c1C(c1ccc(-c3ccc(Cl)cc3)o1)C(C#N)=C(N)O2 (stereo not given)	12	-2	-1	0	21	-63
COc1ccc(NC(=S)N2CCc3ccccc32)cc1OC	-6	/	/	/	/	/
O=C(NCCN1CCCCCC1)C1CCCN1S(=O)(=O)c1cccc2nsnc12 (stereo not given)	-3	-8	4	7	0	3
COc1cc2ccccc2cc1C(=O)Nc1nnc(-c2ccncc2)o1	3	/	/	/	/	/
OCCNc1nc(-c2ccccc2)c2cc(Cl)ccc2n1	1	-8	-4	12	90*	49
Cn1c(C(=O)N2CCOCC2)cc2c(=O)n3ccccc3nc21	4	/	/	/	/	/
COc1ccc(-n2c(NC(=O)c3ccco3)c(C#N)c3nc4ccccc4nc32)cc1	128*	-5	43	12	-3	-2
COc1ccc2c(-c3cc4ccc(OCc5ccc(F)cc5)cc4oc3=O)cc(=O)oc2c1	-1	-4	92*[fluorescence artefact?]	-2	0	-3
COc1cccc(NC2=NCC(=O)N2Cc2cccs2)c1	2	-4	71*	1	-2	-1
O=C(c1cccnc1)N1CCN(Cc2ccc3c(c2)OCO3)CC1	6	-1	76*	1	0	0
Cc1nc(S/C(=C\c2ccc(-c3ccc(C(=O)O)c(Cl)c3)o2)C(=O)O)n[nH]1	1	-23	86*	39	-36	-23
Cc1ccccc1-n1c([C@@H]2C[C@H]2c2ccccc2)n[nH]c1=S	12	-7	-15	1	4	6
COc1ccc(CCNc2nc(C)nc3c2oc2ccccc23)cc1OC	7	-7	75*	0	-6	-33
O=C(NCc1ccco1)c1cnn2c(C(F)F)cc(-c3ccccc3)nc12	32*	-7	-13	4	21	6
CCc1ccc(-c2cc(C(F)(F)F)n3nc(C(=O)Nc4cnn(Cc5ccc(C)cc5)c4)cc3n2)s1	39*	3	30	6	-4	-50
Cc1cc(C)n(-c2nc3ccccc3nc2Nc2ccc3[nH]c(=O)[nH]c3c2)n1	32*	-6	8	-1	-8	-3
Cc1cccc(Nc2nnc(SCC(=O)NC3CCCc4ccccc43)s2)c1C (stereo not given)	-4	6	2	0	1	-5
CCOC(=O)c1[nH]c2c(c1-c1ccccc1)C(=O)CC(c1ccc(OCC)cc1)C2 (stereo not given)	-2	-1	5	-1	2	0
CCCCC1OC23CCCCC2C(C#N)(C(=N)O3)C1(C#N)C#N (stereo not given)	24*	-4	-14	1	32	19
O=C(O)C1Sc2[nH]c(=O)sc2C2c3ccc(O)cc3OC(=O)C12 (stereo not given)	/	-2	-8	30	87*	20
Cc1cccnc1NC(=O)C1CCC1	2	/	/	/	/	/
O=C(NC1CCCCCC1)C1CC(=O)N(c2ccc(Cl)cc2)C1 (stereo not given)	-1	/	/	/	/	/
CCc1ccc(Nc2nc(N)nc(CSc3nnnn3-c3ccccc3)n2)cc1	1	-2	71*	4	-3	-3
Cc1c(C(=O)NCCS(=O)(=O)N2CCN(c3ccccc3F)CC2)cccc1[N+](=O)[O-]	-1	/	/	/	/	/
